Test results: ChEMBL document CHEMBL1138107, “Novel non-nucleobase inhibitors of Staphylococcus aureus DNA polymerase IIIC” (Bioorg Med Chem Lett, 2006)
≈ marks a conversion by molar mass, not a printed value.

Legend:
Staphylococcus aureus [1] = assay: Antimicrobial activity against Staphylococcus aureus (RN4220); assay type: functional; settings: read-out: MIC
HeLa = assay: Cytotoxicity against HeLa cell line by MTS assay; assay type: functional, cell-based; settings: Homo sapiens
Method in brief: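 HeLa cells (2 × 10⁴/well) in DMEM with 1% bovine growth serum were exposed to compound at 100, 50, 25 and 12.5 for 18 h at 37 °C under 5% CO₂. Viability was read as MTS reduction to formazan, by absorbance at 490 nm.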

[2] = molecular target: T1, DNA polymerase III PolC-type (Staphylococcus aureus, UniProt P0C1P9); assay: Inhibition of DNA polymerase3C from Staphylococcus aureus
T1 sequence (P0C1P9 whole entry): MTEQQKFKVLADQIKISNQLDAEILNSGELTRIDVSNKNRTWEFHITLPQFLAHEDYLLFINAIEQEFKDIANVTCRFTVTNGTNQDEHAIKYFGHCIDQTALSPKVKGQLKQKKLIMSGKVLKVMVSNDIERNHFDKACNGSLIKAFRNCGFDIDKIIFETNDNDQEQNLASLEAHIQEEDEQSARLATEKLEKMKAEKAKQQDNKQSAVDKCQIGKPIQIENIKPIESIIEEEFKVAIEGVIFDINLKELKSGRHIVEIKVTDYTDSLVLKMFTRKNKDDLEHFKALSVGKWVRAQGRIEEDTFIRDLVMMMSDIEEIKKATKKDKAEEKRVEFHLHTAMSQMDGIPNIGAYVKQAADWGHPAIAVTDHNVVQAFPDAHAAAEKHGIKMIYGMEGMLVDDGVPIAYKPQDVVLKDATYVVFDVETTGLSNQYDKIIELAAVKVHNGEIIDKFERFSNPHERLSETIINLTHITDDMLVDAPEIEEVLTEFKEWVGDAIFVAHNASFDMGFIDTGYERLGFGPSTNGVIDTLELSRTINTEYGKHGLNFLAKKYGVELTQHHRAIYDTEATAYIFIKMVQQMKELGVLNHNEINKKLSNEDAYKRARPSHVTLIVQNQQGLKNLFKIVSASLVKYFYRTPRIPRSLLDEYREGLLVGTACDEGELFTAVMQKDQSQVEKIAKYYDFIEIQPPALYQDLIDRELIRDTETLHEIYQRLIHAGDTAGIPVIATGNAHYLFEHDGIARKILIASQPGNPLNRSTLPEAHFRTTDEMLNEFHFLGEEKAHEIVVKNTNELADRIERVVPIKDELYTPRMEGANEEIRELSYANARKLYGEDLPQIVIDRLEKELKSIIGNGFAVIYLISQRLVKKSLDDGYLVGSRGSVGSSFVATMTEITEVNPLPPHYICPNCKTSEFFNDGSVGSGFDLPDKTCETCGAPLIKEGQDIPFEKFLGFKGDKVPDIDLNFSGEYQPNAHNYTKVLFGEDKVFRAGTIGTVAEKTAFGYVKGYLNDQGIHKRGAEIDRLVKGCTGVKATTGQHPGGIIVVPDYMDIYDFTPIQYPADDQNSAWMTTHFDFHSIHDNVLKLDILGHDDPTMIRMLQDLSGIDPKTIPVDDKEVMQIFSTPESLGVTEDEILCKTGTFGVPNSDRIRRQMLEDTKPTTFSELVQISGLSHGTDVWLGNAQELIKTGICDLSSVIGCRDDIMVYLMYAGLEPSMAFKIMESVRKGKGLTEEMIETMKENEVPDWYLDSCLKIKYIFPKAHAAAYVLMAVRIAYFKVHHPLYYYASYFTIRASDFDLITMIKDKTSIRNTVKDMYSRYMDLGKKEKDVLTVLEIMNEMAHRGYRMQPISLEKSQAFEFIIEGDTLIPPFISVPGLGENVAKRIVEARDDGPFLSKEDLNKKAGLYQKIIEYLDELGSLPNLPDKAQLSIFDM
Method in brief: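 Purified PolC (125 ng) started the reaction with a double-stranded oligonucleotide substrate, dATP, dCTP, low dGTP and [³H]dTTP (1 Ci/mmol) in Tris-HCl pH 7.5 buffer with glycerol, EDTA, DTT, IgG and 8 mM MgCl₂. Incubation was 30 min at 37 °C, stopped with 20 mM EDTA, then spotted on DE81 filters, washed and counted by scintillation. IC50 came from a 12-point, roughly 2-fold serial dilution, run in triplicate.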

[3] = molecular target: T2, DNA polymerase III PolC-type (Staphylococcus aureus) (UniProt P0C1P9); assay: Inhibition of DNA polymerase3C from Staphylococcus aureus at 100 uM
T2 sequence (whole entry): T1 sequence (P0C1P9 whole entry)
Method in brief: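 PolC oligonucleotide-primed incorporation of [³H]dTTP was run with 125 ng purified enzyme for 30 min at 37 °C. It was quenched with EDTA, filter-bound on DE81 and counted by liquid scintillation. Compounds were screened in triplicate at 10, 50 and 100.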

Staphylococcus aureus [4] = assay: Antimicrobial activity against Staphylococcus aureus (RN4220) in presence of 50% of human serum; assay type: functional
Staphylococcus aureus [5] = assay: Inhibition of DNA replication utilizing Staphylococcus aureus replication proteins in presence of reduced dATP concentrations; assay type: functional, organism-based
Method in brief: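 The replication assay used a singly primed circular ssM13 template copied by S. aureus PolC, with β clamp, δδ′/τ clamp loader and SSB. [³H]dTTP incorporation was measured in streptavidin-coated scintillation plates, with the dATP concentration reduced to sensitize the assay to dATP analogs.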

Row | Compound | MIC (Staphylococcus aureus [1]) [µg/mL] | Activity (HeLa) | IC50 [2] [µM] | inhibition [3] [%] | MIC (Staphylococcus aureus [4]) [µg/mL] | IC50 (Staphylococcus aureus [5]) [µM]
1 | Oc1nc(Nc2ccc3c(c2)CCC3)nc(O)c1CCCCOc1ccccc1 | 8 (≈ 20.4 µM) | Not toxic | 14 | 67 |  | 
2 | C=CCc1c(O)nc(Nc2ccc3c(c2)CCC3)nc1OC | 128 (≈ 430 µM) | Not toxic |  | 33 | > 128 | 
3 | C=CCc1c(O)nc(Nc2ccc3c(c2)CCC3)nc1Cl | 1 (≈ 3.31 µM) | Not toxic |  | 53 | > 128 | 
4 | Nc1cc(O)nc(Nc2ccc3c(c2)CCC3)n1 | > 128 | Not toxic |  | 5 | > 128 | 
5 | Nc1ccc(OCCCc2c(O)nc(Nc3ccc4c(c3)CCC4)[nH]c2=O)cc1 |  |  | 9 |  |  | 
6 | CCc1cc(Nc2nc(N)c(Cc3ccccc3)c(O)n2)ccc1C | > 128 | Not toxic |  | 3 | > 128 | 9.7
7 | N#Cc1ccc(OCCCc2c(O)nc(Nc3ccc4c(c3)CCC4)[nH]c2=O)cc1 |  |  | 5.6 |  |  | 
8 | O=[N+]([O-])c1ccc(OCCCc2c(O)nc(Nc3ccc4c(c3)CCC4)nc2O)cc1 | 4 (≈ 9.47 µM) | Not toxic |  | 70 |  | 
9 | CCCc1cnc(Nc2ccc3c(c2)CCC3)nc1O | > 128 | Not toxic |  | 7 | > 128 | 
10 | O=C(O)c1ccc(OCCCc2c(O)nc(Nc3ccc4c(c3)CCC4)nc2O)cc1 | > 128 | Not toxic |  | 90 |  | 
11 | C=CCCCc1c(O)nc(Nc2ccc3c(c2)CCC3)nc1O | 16 (≈ 51.4 µM) | Not toxic |  | 89 |  | 
12 | C=CCc1c(N)nc(Nc2ccc(C)c(CC)c2)[nH]c1=O |  |  | 164 |  |  | 
13 | O=[N+]([O-])c1ccc(OCCCc2c(O)nc(Nc3ccc4c(c3)CCC4)nc2O)nc1 | 64 (≈ 151 µM) | Not toxic | 5.1 | 85 |  | 
14 | Nc1nc(Nc2ccc3c(c2)CCC3)nc(O)c1CCCc1ccccc1 | > 128 | Not toxic |  | -0 | > 128 | > 100
15 | N#Cc1ccc(OCCCc2c(O)nc(Nc3ccc4c(c3)CCC4)nc2O)cc1 | 8 (≈ 19.9 µM) | Not toxic |  | 91 |  | 
16 | Oc1nc(Nc2ccc3c(c2)CCC3)nc(O)c1CCCN1CCCCC1 | 128 (≈ 347 µM) | Not toxic |  | 69 |  | 
17 | O=c1[nH]c(Nc2ccc3c(c2)CCC3)nc(O)c1CCCc1ccccc1 |  |  | 3 |  |  | 
18 | CCc1cc(Nc2nc(O)c(CCCc3ccc(C#N)cc3OC)c(O)n2)ccc1C | 16 (≈ 38.2 µM) | Not toxic |  | 81 |  | 
19 | CCc1cc(Nc2nc(N)c(CCCc3ccccc3)c(O)n2)ccc1C | > 128 | Not toxic |  | 12 | > 128 | 7.9

Row | Compound | MIC (Staphylococcus aureus [1]) [µg/mL] | Activity (HeLa) | IC50 [2] [µM] | inhibition [3] [%] | MIC (Staphylococcus aureus [4]) [µg/mL] | IC50 (Staphylococcus aureus [5]) [µM]
20 | COc1ccc(OCCCc2c(O)nc(Nc3ccc4c(c3)CCC4)nc2O)cc1 | 16 (≈ 39.3 µM) | Not toxic |  | 81 |  | 
21 | O=c1[nH]c(Nc2ccc3c(c2)CCC3)nc(O)c1CCCOc1ccc([N+](=O)[O-])cc1 |  |  | 2.6 |  |  | 
22 | Oc1nc(Nc2ccc3c(c2)CCC3)nc(O)c1CCOc1ccccc1 | 16 (≈ 44 µM) | Not toxic |  | 74 |  | 
23 | Oc1nc(Nc2ccc3c(c2)CCC3)nc(O)c1CCCCc1ccccc1 | > 128 | Not toxic |  | 35 |  | 
24 | COc1cc(OCCCc2c(O)nc(Nc3ccc4c(c3)CCC4)nc2O)ccc1[N+](=O)[O-] | 8 (≈ 17.7 µM) | Not toxic |  | 72 |  | 
25 | Nc1ccc(OCCCc2c(O)nc(Nc3ccc4c(c3)CCC4)nc2O)cc1 | > 64 | Not toxic |  | 83 |  | 
26 | Oc1nc(Nc2ccc3c(c2)CCC3)nc(O)c1CCc1ccccc1 | 8 (≈ 23 µM) | Not toxic | 18 | 68 |  | 
27 | C=CCc1c(O)nc(Nc2ccc(C)c(CC)c2)[nH]c1=O |  |  | 7.7 |  |  | 
28 | C=CCc1c(Cl)nc(Nc2ccc3c(c2)CCC3)[nH]c1=O |  |  | 2.3 |  |  | 
29 | NCCCc1c(O)nc(Nc2ccc3c(c2)CCC3)nc1O | > 128 | Not toxic |  | 40 |  | 
30 | OCCCc1c(O)nc(Nc2ccc3c(c2)CCC3)nc1O | 128 (≈ 425 µM) | Not toxic |  | 74 |  | 
31 | Oc1nc(Nc2ccc3c(c2)CCC3)nc(O)c1Cc1ccccc1 | 8 (≈ 24 µM) | Not toxic | 37 | 90 |  | 
32 | COC(=O)c1ccc(OCCCc2c(O)nc(Nc3ccc4c(c3)CCC4)nc2O)cc1 | 64 (≈ 147 µM) | Not toxic |  | 74 |  | 
33 | COc1ccc(OCCCc2c(O)nc(Nc3ccc4c(c3)CCC4)[nH]c2=O)cc1 |  |  | 11.6 |  |  | 
34 | C=CCCc1c(O)nc(Nc2ccc3c(c2)CCC3)nc1O | 8 (≈ 26.9 µM) | Not toxic | 17.9 | 87 |  | 
35 | C=CCCCCc1c(O)nc(Nc2ccc3c(c2)CCC3)nc1O | 16 (≈ 49.2 µM) | Not toxic |  | 81 |  | 
36 | Oc1nc(Nc2ccc3c(c2)CCC3)nc(Cl)c1CCCc1ccccc1 | 16 (≈ 42.1 µM) | Not toxic |  | 46 | > 128 | 
37 | C=CCc1c(O)nc(Nc2ccc3c(c2)CCC3)[nH]c1=O |  |  | 31 |  |  | 
